Results collected from several papers.
Each line is one published result; the experiments were not run side by side.
Target: Ephrin type-B receptor 1 (EPHB1, Homo sapiens, UniProt P54762)

| Compound | test | conditions | quantity | value |
| --- | --- | --- | --- | --- |
| CCN(CC)c1ccc(C2=NNC(=O)CC2C)cc1[N+](=O)[O-] (stereo not shown) | enzyme activity, inhibitor | 10 µM | remaining activity | 97% |
| Cc1ccc(C(=O)Nc2ccc(CN3CCN(C)CC3)c(C(F)(F)F)c2)cc1C#Cc1cnc2cccnn12 | cell-free assay | 23.5 nM | remaining signal | 29% |
| COc1cc(/C=C/C(=O)CC(=O)/C=C/c2ccc(O)c(OC)c2)ccc1O | enzyme activity, inhibitor | 1 µM | activity vs control | 100% |
| CC(=O)c1c(NS(C)(=O)=O)c2cc(-c3ccc(Cl)cc3)c(-c3ccc(Cl)cc3Cl)nc2n(C)c1=O | cell-free assay, competition with immobilised ligand | 1 µM | remaining binding | 100% |
| Clc1ccc(Nc2nnc(Cc3ccncc3)c3ccccc23)cc1 | cell-free assay | 0.5 µM | remaining signal | 107% |
| COc1cc2ncnc(Nc3ccc(Oc4ccccc4)cc3C)c2cc1OC | enzyme activity, inhibitor | 1 µM | inhibition | 6% |
| Cc1ccc(Nc2nccc(N(C)c3ccc4c(C)n(C)nc4c3)n2)cc1S(N)(=O)=O | enzyme activity, inhibitor | 0.3 µM | inhibition | 8% |
| CNC(=O)c1cc2c(Oc3ccc(NC(=O)C4(C(=O)Nc5ccc(F)cc5)CC4)cc3)ccnc2cc1OC | enzyme activity, inhibitor, radiometric | 1 µM | inhibition | 99% |
| Cc1noc([C@H]2C[C@@H](c3ccc(C(F)(F)F)cc3)CN(C(=O)N3CCS(=O)(=O)C3)C2)n1 | cell-free assay, competition with immobilised ligand | 1 µM | remaining binding | 100% |
| CC(C)(C)c1nc2c(s1)c1nc(N)ncc1c1ccc(NS(=O)(=O)c3c(F)cccc3F)c(F)c12 | enzyme activity, inhibitor, radiometric | 1 µM | remaining activity | 76% |
| C[C@@H]1CN(c2cc(-c3n[nH]c4ccc(OC5(C)CC5)cc34)ncn2)C[C@H](C)O1 | cell-free assay, competition with immobilised ligand | 0.1 µM | remaining binding | 83% |
| C#Cc1cccc(Nc2ncnc3cc(OCCOC)c(OCCOC)cc23)c1 | cell-free assay | 0.5 µM | remaining signal | 100% |
| CC(C)CC(=O)N1CCc2nc(-c3ccc(Br)cc3)nc(N(C)Cc3ccccc3)c2C1 | cell-free assay, competition with immobilised ligand | 0.1 µM | remaining binding | 100% |
| O=C1NC(=O)c2cc(Nc3ccc(F)cc3)c(Nc3ccc(F)cc3)cc21 | cell-free assay | 0.5 µM | remaining signal | 103% |
| O=C(O)[C@H]1[C@H](Cn2nnc3ccccc3c2=O)CC[C@@H]1C(=O)c1ccc(OCCC2CCOCC2)cc1 | cell-free assay, competition with immobilised ligand | 1 µM | remaining binding | 100% |
| C=CC(=O)Nc1cc(Nc2nccc(Nc3cc(Cl)c(F)cc3C(C)(C)O)n2)c(OC)cc1N1CC[C@@H](N(C)C)C1 | enzyme activity, inhibitor | 1 µM | inhibition | 24% |
| O=C(Nc1cnn(-c2csc(C(=O)NC3COC3)c2)c1)Nc1c(F)cccc1Cl | enzyme activity, inhibitor | 5 µM | remaining activity | 96.1% |
| COc1cc(-c2cc(-c3ccc(N4CCNCC4)cc3)cnc2C)cc(OC)c1OC | enzyme activity, inhibitor | 0.1 µM | inhibition | 5% |
| CCN(CC)CCNC(=O)c1c(C)[nH]c(/C=C2\C(=O)Nc3ccc(F)cc32)c1C | enzyme activity, inhibitor | 10 µM | inhibition | 91% |
| O=C(NS(=O)(=O)c1ccc(NCC2CCOCC2)c([N+](=O)[O-])c1)c1ccc(N2CCN(Cc3ccc(C(F)(F)F)cc3-c3ccc(Cl)cc3)CC2)cc1Oc1cnc2[nH]ccc2c1 | cell-free assay, competition with immobilised ligand | 1 µM | remaining binding | 100% |
| Oc1cccc(-c2nc(N3CCOCC3)c3oc4ncccc4c3n2)c1 | enzyme activity, inhibitor | 10 µM | remaining activity | 131% |
| CS(=O)(=O)CCNCc1ccc(-c2ccc3ncnc(Nc4ccc(OCc5cccc(F)c5)c(Cl)c4)c3c2)o1 | cell-free assay | 0.5 µM | remaining signal | 104% |
| COc1cc(Nc2cnc(C#N)c(O[C@H](C)CN(C)C)n2)ncc1-c1cnn(C)c1 | enzyme activity, inhibitor, radiometric | 10 µM | remaining activity | 71% |
| Cn1c(=O)n(-c2ccc(C(C)(C)C#N)cc2)c2c3cc(-c4cnc5ccccc5c4)ccc3ncc21 | enzyme activity, inhibitor | 10 µM | remaining activity | 133% |
| CNCc1ccccc1-c1csc([C@@H](C)Nc2nc(C)nc3cc(OC)c(OC)cc23)c1 | cell-free assay, competition with immobilised ligand | 1 µM | remaining binding | 100% |
| Cc1sc(C(=O)NC2COC2)cc1-n1cc(NC(=O)Nc2c(F)cccc2Cl)cn1 | enzyme activity, inhibitor | 10 µM | remaining activity | 100% |
| Cc1nccc(COC(=O)N2C[C@@H]3[C@@H](CNC(=O)c4ccc5[nH]nnc5c4)[C@@H]3C2)n1 | cell-free assay, competition with immobilised ligand | 1 µM | remaining binding | 95% |
| CCCOc1ccc(OC)c(F)c1C(=O)c1ccc(C(=O)N[C@@H]2CNC[C@H]2NC(=O)c2ccc3[nH]ncc3c2)cc1 | enzyme activity, inhibitor | 10 µM | remaining activity | 42% |
